Source: PubChem
CSC inhib: blocks cancer stem cells | cancer stem cell-like cells viability, luminescence | inhibition, % at 7.5 µM | 300,000 compounds, 1.1% hits; in the data active means inhibition above about 75%; inconclusive means no clear call, values can overlap the other calls; tested in HMLE shEcad cells
T cruzi inh: T. cruzi replication inhibition; T. cruzi beta-gal in NIH3T3, luminescence, 90 h; inhibition, % (no concentration beside the values); 300,000 compounds, 1.4% hits; AID 1885;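 active means mean inhibition across valid replicates above about 55%, limit read from the data; inconclusive means mean below that limit but half or more replicates reach it; inactive means mean below it, under half of replicates reach it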;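 further: signal also drops with host cell toxicity which is not excluded here; higher percent means less beta-gal luminescence so fewer parasites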
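Assay system: NIH/3T3 fibroblasts plus reporter T. cruzi. Amount: NIH/3T3 cells, 5,000 per well. Buffer or medium: DMEM, 2% fetal bovine serum. Doses: compound pinned at 50 nL/well, DMSO. Schedule: ≥90 h infection period, 3 h prior cell attachment. Signal: luminescent β-galactosidase signal after 60 min lysis. Read-out: parasite load inhibition, %.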
Calb FLC: affects C. albicans growth with fluconazole. C. albicans CaCi-2 (fluconazole-resistant clinical isolate) + fluconazole, Alamar Blue growth, 48 h. growth inhibition, % (test concentration not listed). 300,000 compounds, 0.57% hits;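 active means growth inhibition above about 58% in most replicates, limit read from the data, passing the limit was not always enough; inconclusive means exactly half the replicates above a set limit; inactive means most replicates below a set limit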;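 further: all wells also contain fluconazole at 8 µg/ml as a sub-toxic cotreatment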
HIF act: HIF pathway transcriptional activation; U2OS HRE-luciferase reporter, luminescence; normalized: DMSO 0%, desferrioxamine 100%; activation, % at 7.5 µM (by protocol); 300,000 compounds, 0.32% hits;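 active means mean activation of at least 10% of the iron chelator positive control signal, with at least half of replicates also reaching 10%; inconclusive means mean and replicate majority disagree about reaching 10%; inactive means mean and most replicates under 10%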
Beta apoptosis: blocks beta cell apoptosis; AID 435005; INS-1E cytokine-induced death, ATP luminescence, 48 h; percent of positive-control rescue, neutral wells zero; 300,000 compounds, 0.8% hits; protection from apoptosis, % (concentration not given with the values);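 active means Every replicate reaches about 75%, or at least half do and their mean reaches it too, limit read from the data; inconclusive means At least half of replicates reach the limit but their mean does not; inactive means Under half of replicates reach the limit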;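 further: higher means more ATP so stronger rescue from cytokine killing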
PolyA inhibitor: blocks polyadenylation in yeast reporter cells. activity score, % at 12 µM. S. cerevisiae SKY197-pL101 polyadenylation reporter, beta-gal luminescence; efflux-impaired pdr1/pdr3 knockout yeast; score 100 = 6 SD above DMSO. 300,000 compounds, 0.02% hits. AID 1875;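 active means lowest replicate activity score at least 50, where 100 means six control SD above control mean; inconclusive means lowest score under 50 but half or more replicates reach 50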;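 further: yeast exposed to compound for 9 h at 30 °C; higher score means more reporter readthrough which indicates perturbed polyadenylation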
Numbers stand for hits; ! = not active in a repeat. Only some compounds are listed: those with a hit (about 3.1% of all), similar ones and a draw of the others.

CCCn1c(NC(=O)c2ccc(Cl)c(S(=O)(=O)N3CCCC3)c2)nc2ccccc21 was read as CSC inhib inactive, T cruzi inh 66.1, Calb FLC inconclusive, HIF act inactive and PolyA inhibitor inactive.
COc1ccc(-n2c(C)cc(C(=O)CSc3ccc(NC(C)=O)cc3)c2C)cc1 was read as CSC inhib 168.6, T cruzi inh inactive, Calb FLC inactive, HIF act inactive, Beta apoptosis inactive and PolyA inhibitor inactive.
For Cc1c(C(=O)N(CCO)Cc2ccccc2)oc2c(F)cccc12 the results were CSC inhib inactive, T cruzi inh inactive, Calb FLC inactive, HIF act inactive, Beta apoptosis inactive and PolyA inhibitor inactive.
COc1cccc(/C=N/NC(=O)CNC(=O)/C=C\c2ccccc2)c1O was read as CSC inhib inactive, T cruzi inh inactive, Calb FLC inactive, HIF act inactive, Beta apoptosis inactive and PolyA inhibitor inactive.
CC(=O)Nc1cc(OC(C)=O)c2nonc2c1OC(C)=O was read as CSC inhib 105.9 and Beta apoptosis inactive.
For COc1ccc(-c2csc(NC(=S)NC(=O)/C=C/c3ccco3)n2)cc1Br the results were CSC inhib 78.9, T cruzi inh inactive, Calb FLC inactive, HIF act inactive, Beta apoptosis inactive and PolyA inhibitor inactive.
`Cc1ccc2[nH]c(O)c(N=Nc3nc4ccccc4s3)c2c1` gave CSC inhib inactive, T cruzi inh 61, Calb FLC inactive, HIF act inactive, Beta apoptosis inactive and PolyA inhibitor inactive.
`C1=C(c2sc3ccccc3c2-c2ccc(OCCN3CCOCC3)cc2)CCCC1` gave CSC inhib 88.4 and Beta apoptosis inactive.
COc1ccc(Cl)cc1NC(=O)CN(C)C(=O)c1cc(=O)c2ccccc2o1 was read as CSC inhib inactive and Beta apoptosis inactive.
For CCc1ccc(CN(C)C(=O)CCc2nnc(COc3ccccc3)o2)cc1 the results were CSC inhib inactive, T cruzi inh inactive, Calb FLC inactive, HIF act inactive, Beta apoptosis inactive and PolyA inhibitor inactive.
`C=CCN1C(=O)C(CC(=O)Nc2ccc(OCCC)cc2)N(CCCN2CCN(Cc3ccccc3)CC2)C1=S` (stereo unspecified) gave CSC inhib inactive, T cruzi inh 67, Calb FLC inactive, HIF act inactive, Beta apoptosis inactive and PolyA inhibitor inactive.
Cc1ncc(CO)c(/C=N/NC(=S)Nc2cccc(Cl)c2)c1O was read as CSC inhib inactive, T cruzi inh inactive, Calb FLC inactive, HIF act inactive, Beta apoptosis inactive and PolyA inhibitor inactive.
`O=C(C1CCCN(Cc2ccccc2)C1)N1CCCCC1` (stereo unspecified) gave CSC inhib inactive, T cruzi inh inactive, Calb FLC inactive, HIF act inactive, Beta apoptosis inactive and PolyA inhibitor inactive.
Screening CCOC(=O)Cc1csc(NC(=O)CSc2nnc(-c3ccc(OC)cc3)n2C)n1 returned CSC inhib inactive, T cruzi inh 69.5, Calb FLC inactive, HIF act inactive, Beta apoptosis inactive and PolyA inhibitor inactive.
For Oc1c(C=Nc2cccc3cccnc23)sc2ccccc12 the results were CSC inhib inactive, T cruzi inh 54.9, Calb FLC inactive, HIF act inactive, Beta apoptosis inactive and PolyA inhibitor inactive.
Screening COC(=O)C1=C(C)NC2=C(C(=O)CCC2)C1c1ccc(-c2ccsc2C(=O)OC)o1 (stereo unspecified) returned CSC inhib inactive, T cruzi inh inactive, Calb FLC inactive, HIF act inactive, Beta apoptosis inactive and PolyA inhibitor inactive.
`COc1cc(/C=N/NC(=O)c2ccc(COc3cc(C)ccc3C(C)C)cc2)cc(OC)c1O` gave CSC inhib inactive, T cruzi inh inactive, Calb FLC inactive, HIF act inactive, Beta apoptosis inactive and PolyA inhibitor inactive.
For Cc1ccc(C=C2C(Cl)=C(Cl)C(Cl)=C2Cl)cc1 the results were CSC inhib 100, T cruzi inh inactive, Calb FLC inactive, HIF act inactive, Beta apoptosis inactive and PolyA inhibitor inactive.
Cc1cc(C)c2c(=O)[nH]c(SCC(=O)Nc3cccc(S(=O)(=O)N(C)C)c3)nc2n1 was read as Beta apoptosis inactive.
For CCN1CC(CN(C)Cc2nc(-c3ccc(C(F)(F)F)cc3)oc2C)CC1=O (stereo unspecified) the results were CSC inhib inactive, T cruzi inh 59, Calb FLC inactive, HIF act inactive, Beta apoptosis inactive and PolyA inhibitor inactive.
For CCCCCCCCCc1nc2sc3c(c2c(=O)n1NC(=O)c1ccccc1[N+](=O)[O-])CC(C)(C)OC3 the results were CSC inhib 107, T cruzi inh inactive, Calb FLC inactive, HIF act inactive, Beta apoptosis inactive and PolyA inhibitor inactive.
Screening C#CCOCCOCCOCCNc1nc(N2CCN(C(=O)CCCCCCCCCCNC(=O)[C@@H](CCSC)n3cc(CCO)nn3)CC2)nc(N2CCN(C(=O)CCCCCCCCCCNC(=O)[C@H]([C@@H](C)CC)n3cc(CCCCN=C(N)N)nn3)CC2)n1 returned CSC inhib inactive and Beta apoptosis inactive.
O=C(Cn1c(=O)n(Cc2ccco2)c(=O)c2c3c(sc21)CCCCC3)c1ccccc1 was read as CSC inhib inactive, T cruzi inh inactive, Calb FLC inactive, HIF act inactive, Beta apoptosis inactive and PolyA inhibitor inactive.
Screening NC(=O)c1[nH]cnc1N returned CSC inhib inactive, T cruzi inh 57.9!, Calb FLC inactive, HIF act inactive, Beta apoptosis inactive and PolyA inhibitor inactive.
For CCCCC(=O)NC(c1ccc(N(C)C)cc1)c1ccc2cccnc2c1O (stereo unspecified) the results were CSC inhib 108, T cruzi inh 57, Calb FLC 94, HIF act 89, Beta apoptosis 94 and PolyA inhibitor inactive.
`O=S(=O)(Nc1ccc(O)c(Sc2nc3ccccc3s2)c1)c1cccc2ccccc12` gave CSC inhib 81, T cruzi inh inactive, Calb FLC inactive, HIF act inactive, Beta apoptosis inactive and PolyA inhibitor inactive.
`COc1cccc(N2CCN(c3nc(C)cc(C)c3C#N)CC2)c1` gave CSC inhib inactive, T cruzi inh inactive, Calb FLC inactive, HIF act inactive, Beta apoptosis inactive and PolyA inhibitor inactive.
`Cc1nn(-c2ccccc2)c(C)c1C(=O)OCC(=O)Nc1ccccc1` gave CSC inhib inactive and Beta apoptosis inactive.
`CC(C)OCCCNC(=O)C1CCN(S(=O)(=O)c2ccc3nc4c(c(C(=O)O)c3c2)CCCCC4)CC1` gave CSC inhib inactive, T cruzi inh inactive, Calb FLC inactive, HIF act inactive, Beta apoptosis inactive and PolyA inhibitor inactive.
Screening O=C(Nc1ccc2c(c1)OCO2)C1CCN(C(=O)c2ccc(Br)cc2)CC1 returned CSC inhib inactive, T cruzi inh inactive, Calb FLC inactive, HIF act inactive, Beta apoptosis inactive and PolyA inhibitor inactive.
